ChEMBL document CHEMBL3112484, “Design, synthesis, and biological evaluation of a series of piperazine ureas as fatty acid amide hydrolase inhibitors” (Bioorg Med Chem, 2014)
≈ marks a conversion by molar mass, not a printed value.

Columns and labels:
Mus musculus = assay: Analgesic activity in ICR mouse assessed as inhibition of acetic acid-induced writhing at 10 mg/kg, po pretreated for 60 mins followed by acetic acid-challenge measured for 20 mins relative to control; assay type: functional
Summary of the method: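 Mice received compound po at 10 mg/kg as a suspension in 0.5% methylcellulose (10 mL/kg). After 60 min, 0.6% (v/v) acetic acid (10 mL/kg) was given ip. Each mouse was then placed alone in an observation chamber. Treated mice were compared with vehicle-treated mice by Student's t-test.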

[1] = molecular target: T1, Fatty-acid amide hydrolase 1 (Rattus norvegicus, UniProt P97612); assay: Apparent inhibition of rat FAAH using AMCAA as substrate after 30 mins by fluorescence assay
T1 sequence (P97612 whole entry): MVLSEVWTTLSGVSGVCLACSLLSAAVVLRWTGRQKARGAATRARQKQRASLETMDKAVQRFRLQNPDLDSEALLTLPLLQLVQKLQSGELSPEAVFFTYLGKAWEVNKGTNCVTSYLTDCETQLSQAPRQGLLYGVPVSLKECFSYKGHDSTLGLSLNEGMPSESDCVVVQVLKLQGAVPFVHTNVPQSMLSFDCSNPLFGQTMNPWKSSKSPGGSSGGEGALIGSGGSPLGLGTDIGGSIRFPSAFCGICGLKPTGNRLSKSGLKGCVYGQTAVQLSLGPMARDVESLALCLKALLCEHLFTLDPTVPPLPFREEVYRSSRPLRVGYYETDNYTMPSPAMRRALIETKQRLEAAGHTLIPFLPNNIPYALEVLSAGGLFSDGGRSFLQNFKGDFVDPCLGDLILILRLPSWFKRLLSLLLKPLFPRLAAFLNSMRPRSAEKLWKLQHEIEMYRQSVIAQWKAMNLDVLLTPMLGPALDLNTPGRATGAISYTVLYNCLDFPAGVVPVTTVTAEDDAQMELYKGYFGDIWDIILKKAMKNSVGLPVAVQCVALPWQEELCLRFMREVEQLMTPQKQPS
Summary of the method: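 Rat FAAH enzyme fraction (125–250 ng final) was reacted with AMCAA substrate across a range of compound concentrations at 37 °C. Buffer: 125 mM Tris-HCl pH 9.0, 1 mM EDTA, 0.4 mM HEPES, 0.2% glycerol, 0.02% Triton X-100, 0.3% fatty acid free BSA. Fluorescence read at ex 355/em 460 nm, scaled to solvent (100%) and zero-time (0%). IC50 determined at a 30 min reaction.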

[2] = molecular target: T2, Fatty-acid amide hydrolase 1 (Homo sapiens, UniProt O00519); assay: Apparent inhibition of human FAAH expressed in CHOK1 cells using AMCAA as substrate after 30 mins by fluorescence assay; assay type: cell-based, CHO-K1
T2 sequence (O00519 whole entry): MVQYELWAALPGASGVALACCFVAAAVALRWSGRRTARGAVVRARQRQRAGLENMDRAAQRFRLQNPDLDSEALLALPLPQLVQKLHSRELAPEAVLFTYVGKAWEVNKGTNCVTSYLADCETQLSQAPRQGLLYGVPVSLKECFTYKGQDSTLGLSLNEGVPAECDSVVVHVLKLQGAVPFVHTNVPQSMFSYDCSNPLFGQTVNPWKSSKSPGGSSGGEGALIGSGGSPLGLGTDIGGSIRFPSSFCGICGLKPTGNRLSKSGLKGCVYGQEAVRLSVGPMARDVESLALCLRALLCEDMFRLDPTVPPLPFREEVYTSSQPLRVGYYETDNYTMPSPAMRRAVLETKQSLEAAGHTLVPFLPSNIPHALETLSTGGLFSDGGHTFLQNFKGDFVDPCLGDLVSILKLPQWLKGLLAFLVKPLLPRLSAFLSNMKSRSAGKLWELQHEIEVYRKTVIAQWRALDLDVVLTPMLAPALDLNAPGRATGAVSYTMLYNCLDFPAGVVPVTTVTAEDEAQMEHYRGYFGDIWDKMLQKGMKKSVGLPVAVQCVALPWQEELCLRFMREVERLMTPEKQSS
Summary of the method: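 Enzyme source: CHO-K1 cells stably expressing human FAAH cloned from a human brain library, grown in Ham's F-12 with 10% FBS and 800 µg/mL G418, then homogenized in 10 mM Tris, 1 mM EDTA, 10 mM MgCl2. Fraction (125–250 ng final) was incubated with AMCAA at 37 °C in Tris-HCl pH 9.0 buffer with BSA. Fluorescence read at ex 355/em 460 nm; solvent = 100%, zero-time count = 0%. IC50 from a 30 min reaction.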

[3] = Solubility of the compound in aqueous buffer at pH 6.8 by HPLC analysis; assay type: physicochemical
Summary of the method: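 Small volumes of compound DMSO solution were added to aqueous buffer at pH 6.8 and incubated. Precipitate was removed by filtration, and the filtrate concentration was measured by HPLC.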

Brain [4] = assay: AUC in rat brain at 3 mg/kg, po by LC/MS/MS analysis; assay type: ADME, organism-based; set-up: dose 3 mg/kg, route oral; conditions: in vivo
Summary of the method: (§1)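 Rats given single oral doses of 0.03, 0.3 or 3 mg/kg as a suspension in 0.5% methylcellulose. Brain drug levels were measured by LC/MS/MS over time, and AUC is reported in ng h/g. Each value is the mean of n = 3.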

Brain [5] = assay: AUC in rat brain at 0.3 mg/kg, po by LC/MS/MS analysis; assay type: ADME, organism-based; set-up: dose 0.3 mg/kg, route oral; conditions: in vivo; summary of the method: as §1
Brain [6] = assay: AUC in rat brain at 0.03 mg/kg, po by LC/MS/MS analysis; assay type: ADME, organism-based; set-up: dose 0.03 mg/kg, route oral; conditions: in vivo; summary of the method: as §1
Rattus norvegicus [7] = assay: Analgesic activity in po dosed Sprague-Dawley rat sciatic nerve injury-induced neuropathic pain model assessed as attenuation of tactile allodynia administered for 7 days measured 2 hrs after treatment; assay type: functional, organism-based; conditions: in the assay text read “administered 7 days after nerve injury” for “administered for 7 days”
Summary of the method: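 Seven-week-old male Sprague Dawley rats under pentobarbital had the right common peroneal nerve tightly ligated with 4-0 silk and transected distally; in sham rats the nerve was exposed only. Seven days later, rats got an oral dose of 1, 3 or 10 mg/kg or 0.5% methylcellulose vehicle. Ipsilateral tactile allodynia was scored blinded with von Frey filaments 2 h post-dose. Mean and SE, 8 rats.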

Rattus norvegicus [8] = assay: Analgesic activity in po dosed Sprague-Dawley rat complete Freund's adjuvant-induced inflammatory pain model assessed as attenuation of tactile allodynia administered for 5 days measured 4 hrs after treatment; assay type: functional, organism-based; conditions: in the assay text read “administered 5 days after CFA injection” for “administered for 5 days”
Summary of the method: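 Six-week-old male Sprague Dawley rats received 150 µL CFA into the plantar surface of the right hind paw; sham rats got liquid paraffin instead. Five days after injection, a single oral dose of 1, 3 or 10 mg/kg was given, with 0.5% methylcellulose as vehicle. Ipsilateral tactile allodynia was scored blinded with von Frey filaments 4 h post-dose. Mean and SE, 8–10 rats.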

[9] = molecular target: T3, Fatty-acid amide hydrolase 1 (Homo sapiens) (UniProt O00519); assay: Irreversible inhibition of FAAH (unknown origin) using AMCAA as substrate at 10 nM by fluorescence assay; conditions: TDE = time-dependent effect
T3 sequence (whole entry): T2 sequence (O00519 whole entry)

[10] = Ratio of drug level in brain to plasma in rat at 3 mg/kg, po; assay type: ADME, organism-based; set-up: dose 3 mg/kg, route oral; conditions: read-out: BPR
Summary of the method: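 Rats were dosed orally at 0.03, 0.3 or 3 mg/kg as a suspension in 0.5% methylcellulose. Compound levels in plasma and brain were quantified by LC/MS/MS. Cmax, Tmax and AUC are means of n = 3.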

SMILES | inhibition in vivo at 10 mg/kg (Mus musculus) [%] | IC50 [1] [nM] | IC50 [2] [nM] | solubility [3] [µg/mL] | also measured
O=C(Nc1cccnn1)N1CCN(c2nccc(-c3cc(F)ccc3F)n2)CC1 | 2.2 | 0.17 | 0.025 | < 0.06 | –
O=C(Nc1cccnn1)N1CCN(c2nccc(-c3cc(F)cc(F)c3)n2)CC1 | 0.9 | 0.34 | 0.08 | 0.1 (≈ 0.252 µM) | –
O=C(Nc1cccnn1)N1CCN(c2cccc(-c3ccc(F)cc3F)n2)CC1 | – | 13 | 36 | – | –
O=C(Nc1cccnn1)N1CCN(c2nccc(-c3ccc(F)cc3F)n2)CC1 | – | 0.43 | 1.1 | 0.85 (≈ 2.14 µM) | –
O=C(Nc1cccnn1)N1CCN(c2nccc(-c3cccc(F)c3F)n2)CC1 | 18.9 | 1.2 | 0.072 | 0.16 (≈ 0.403 µM) | –
O=C(Nc1cccnn1)N1CCN(c2cc(-c3ccc(F)cc3F)ccn2)CC1 | – | 4.3 | 2.2 | – | –
O=C(Nc1cccnn1)N1CCN(c2ccnc(-c3ccc(F)cc3F)c2)CC1 | – | 12 | 28 | – | –
O=C(Nc1cccnn1)N1CCN(c2cncc(-c3ccc(F)cc3F)c2)CC1 | – | 74 | 140 | – | –
O=C(Nc1cccnn1)N1CCN(c2ccnc(-c3ccc(F)cc3F)n2)CC1 | – | 34 | 23 | 52 (≈ 131 µM) | –
CCCCC/C=C\C/C=C\C/C=C\C/C=C\CCCC(=O)NCCO [ANANDAMIDE] | – | – | – | – | AUC (Brain [4]): 311.6 ng·h/g; AUC (Brain [5]): 232.9 ng·h/g; AUC (Brain [6]): 64.3 ng·h/g
O=C(Nc1cccnn1)N1CCN(c2cc(-c3ccc(F)cc3F)ncn2)CC1 | – | 1.7 | 1.5 | – | –
O=C(Nc1cccnn1)N1CCN(c2nccc(-c3ccc(F)c(F)c3)n2)CC1 | 34.7 | 0.28 | 0.72 | 3.1 (≈ 7.8 µM) | AUC (Brain [4]): 15955 ng·h/g; Activity (Rattus norvegicus [7]): Dose-dependent effect; Activity (Rattus norvegicus [8]): Dose-dependent effect; AUC (Brain [5]): 898 ng·h/g; AUC (Brain [6]): 0 ng·h/g; inhibition [9]: tde; Kp [10]: 2
